Compound activity: PubChem, The Scripps Research Institute Molecular Screening Center
GPR7 antag – blocks human GPR7 receptor signaling; P48145; AID 1861; inhibition, % at 4.4 µM; GPR7-expressing cells, fluorescence antagonist assay; hit rate 1.1% among 290,000; in the data active means inhibition above about 16%, passing the limit was not always enough;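 further: cells stimulated with the agonist NPW; 0% = agonist with vehicle and 100% = vehicle without agonist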
GalR3 antagonist – antagonists of human GalR3 | HEK293 GalR3-CNG cAMP membrane potential fluorescence; galR3 body fused to GalR1 C-terminus | O60755 | hit rate 0.44% among 360,000 | inhibition, % at 3 µM;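 active means inhibition above the screen-wide average plus 3 SD, cut at about 13% in these data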;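 further: forskolin and galanin both at EC90 stimulate the cells; cAMP rise reported by CNG channel membrane potential dye signal; 0% = forskolin plus galanin with DMSO and 100% = forskolin alone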
OX1R antag-1 – human HCRTR1 antagonism | CHO/OX1R cells, Fluo-8 calcium fluorescence, orexin A | inhibition, % at 5 µM | hit rate 0.43% among 330,000;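 active means inhibition above its plate's threshold, mean inhibition of all tested compounds on the plate plus 3 SD, cut at about 37% in these data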;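 further: 0% = orexin A challenge wells and 100% = SB-334867-A antagonist wells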
Target sequence (O43613 whole entry, looked up): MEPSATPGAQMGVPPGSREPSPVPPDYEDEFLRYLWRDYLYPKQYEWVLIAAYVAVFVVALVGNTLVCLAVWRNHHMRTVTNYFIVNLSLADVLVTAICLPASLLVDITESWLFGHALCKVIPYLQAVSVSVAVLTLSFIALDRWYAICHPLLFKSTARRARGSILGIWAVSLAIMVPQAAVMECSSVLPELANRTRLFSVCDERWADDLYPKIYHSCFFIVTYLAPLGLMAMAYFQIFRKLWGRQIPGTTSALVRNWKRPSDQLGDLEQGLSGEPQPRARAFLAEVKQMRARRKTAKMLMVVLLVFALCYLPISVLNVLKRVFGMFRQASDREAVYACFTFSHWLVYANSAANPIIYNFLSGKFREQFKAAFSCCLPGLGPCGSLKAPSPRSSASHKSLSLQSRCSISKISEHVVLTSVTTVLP
OX1R antag-2 – blocks the human orexin 1 receptor; O43613; OX1R-expressing cells, FRET antagonist read-out; inhibition, % at 6.6 µM; hit rate 1.8% among 330,000; AID 485270; in the data active means inhibition mostly above about 38%, no sharp cut-off; inactive means mostly below about 40%;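 further: 0% = agonist challenge alone and 100% = reference antagonist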
CHO parental Ca – counter-screen for OX1R antagonists: effect in parental CHO cells | inhibition, % at 5.6 µM | parental CHO-K1, ATP-induced calcium, Fluo-8 fluorescence | hit rate 0.63% among 330,000;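 active means inhibition above that plate's mean sample inhibition plus 3 SD, cut at about 26% in these data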;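 further: 0% = ATP-challenged DMSO wells and 100% = DMSO wells without ATP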
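test system = CHO parental line | reagent = ATP stimulus | measured by = intracellular calcium via Fluo-8 no-wash fluorescent dye | control set = ATP and no-ATP DMSO wells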
An asterisk follows results filed as active. The list is not random: actives were taken first. Their share in the collection is about 3.1%.

How did O=C(NCC(=O)N1CC=C(c2ccccc2)CC1)c1ccco1 do in these assays?
GalR3 antagonist: -4; OX1R antag-1: -1; OX1R antag-2: 8; CHO parental Ca: -1

What do the screens show for `O=C(COC(=O)c1ccc([N+](=O)[O-])o1)NC1CCCC1`?
GalR3 antagonist: 0; OX1R antag-1: -1; OX1R antag-2: 32; CHO parental Ca: -10

How did COCC(=O)NCC1CCN(C(=O)C(=O)c2cccs2)CC1 do in these assays?
GalR3 antagonist: 2

How did OCCN(CCO)c1ccc(C(c2ccccc2Cl)c2ccc(N(CCO)CCO)cc2Cl)c(Cl)c1 do in these assays?
GPR7 antag: 8; OX1R antag-1: 39; OX1R antag-2: 6; CHO parental Ca: 47*

What do the screens show for `COc1cccc(NC(=O)C2CCN(S(=O)(=O)c3ccc(N4CCCC4=O)cc3)CC2)c1`?
GalR3 antagonist: -6

Results for COc1ccc(-c2ccnc3cc(C(=O)O)nn23)cc1 ?
GPR7 antag: -1; GalR3 antagonist: -3; OX1R antag-1: -19; OX1R antag-2: 57*; CHO parental Ca: 6

What do the screens show for `CC(C)N(Cc1nc(-c2ccccc2)no1)C(=O)C(C)(C)C`?
GPR7 antag: -8; GalR3 antagonist: 0; OX1R antag-1: -28; OX1R antag-2: 34; CHO parental Ca: -16

Results for COc1ccc(-n2nc3c(N)n[nH]c3cc2=O)cc1 ?
GPR7 antag: -6; GalR3 antagonist: 1; OX1R antag-1: -7; OX1R antag-2: 54*; CHO parental Ca: -9

How did CCN(CC)c1ccc(C(=O)OCC(=O)Nc2ccccc2-c2ccccc2)cc1 do in these assays?
GPR7 antag: 4; GalR3 antagonist: -5; OX1R antag-1: -3; OX1R antag-2: 49*; CHO parental Ca: 67*

Results for CCOC(=O)CC(=O)CSc1nc(N)c(C#N)c(-c2ccc(Cl)cc2)c1C#N ?
GPR7 antag: -1; GalR3 antagonist: -7; OX1R antag-1: 2; OX1R antag-2: 15; CHO parental Ca: 9

How did CCCCCCCCCn1c2c(c(=N)c3c1CCC3)CCCC2 do in these assays?
GPR7 antag: 68*

How did COC(=O)c1ccc(C(C(=O)NCc2ccccc2)N(Cc2cccs2)C(=O)c2cnccn2)cc1 (stereo not given) do in these assays?
GPR7 antag: -4; GalR3 antagonist: -3; OX1R antag-1: -23; OX1R antag-2: 2; CHO parental Ca: -8

What do the screens show for `CCN(CC)c1ccc(NC(=O)/C=C\c2ccccc2Cl)cc1`?
GPR7 antag: 10; GalR3 antagonist: -10; OX1R antag-1: 12; OX1R antag-2: 40*; CHO parental Ca: -18

What do the screens show for `Cn1ccc2cc(-c3csc(N4CCC(C(N)=O)CC4)n3)ccc21`?
GalR3 antagonist: -3; OX1R antag-1: 11; OX1R antag-2: 8; CHO parental Ca: -5

How did COc1ccc(-c2csc(NC(=O)C3CCN(c4ncnc5sc(C)c(C)c45)CC3)n2)cc1OC do in these assays?
GalR3 antagonist: -2; OX1R antag-1: 45*; OX1R antag-2: 76*; CHO parental Ca: 75*

Results for CSc1nc(C)cc(OCCNS(=O)(=O)c2cc(C)ccc2C)n1 ?
GPR7 antag: -2; GalR3 antagonist: -2; OX1R antag-1: 1; OX1R antag-2: 71*; CHO parental Ca: -14

How did O=[N+]([O-])c1cc(Cl)cc(/C=N\Nc2ccccn2)c1O do in these assays?
GPR7 antag: -8; GalR3 antagonist: 0; OX1R antag-1: -11; OX1R antag-2: 66; CHO parental Ca: 10

What do the screens show for `CC(OC(=O)c1n[nH]c2ccccc12)C(=O)Nc1ccccc1[N+](=O)[O-]` (stereo not given)?
GalR3 antagonist: -6; OX1R antag-1: 12; OX1R antag-2: 36*; CHO parental Ca: -25

What do the screens show for `Cc1cc(C)c(NC(=O)CN2C(=O)NC3(CCCc4ccccc43)C2=O)c(Cl)c1` (stereo not given)?
GalR3 antagonist: -5; OX1R antag-1: -18; OX1R antag-2: 12; CHO parental Ca: -22
